In ChEMBL document CHEMBL4513216, “Probing the Open Global Health Chemical Diversity Library for Multistage-Active Starting Points for Next-Generation Antimalarials” (ACS Infect Dis, 2020):

Assay: Toxicity liver stage against HepG2, at 10uM
Type: cell-based
Parameters: test concentration 10 uM, cell line HepG2-A16-CD81EGFP
Conditions: human, HepG2-A16-CD81EGFP cells; read-out: INHIBITION
Procedure, shortened: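 Uninfected HepG2-A16-CD81EGFP cells, 3 × 10^3 per well, 1536-well, plated on prespotted compound at 10 μM final, parasite-free screening media added to match infected plates; puromycin 10 μM positive, DMSO 0.5% negative; run in parallel with 48 h PbLuc assay at 37 °C, 5% CO2; viability by CellTiter-Glo luminescence, normalized to controls.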
With Cc1cc(C)n(CC2CCCN2C(=O)c2cncnc2C)n1 (centres undefined) the cytotoxicity at 10 µM was -2.98%.
With CNc1ncc(CN(C)c2nc(C3CCCC3)nc3c2cnn3C)cn1 the cytotoxicity at 10 µM was 24.1%.
Cc1nc(C2CCCN2CC(=O)N2CCc3ccccc32)no1 (centres undefined) showed a cytotoxicity at 10 µM of -19.6%.
In the case of O=C(COc1ccc(F)cc1)N1CCCSCC1CN1CCOCC1 (centres undefined), the cytotoxicity at 10 µM is reported as -0.0603%.
For CCc1c(C(=O)NC2CCS(=O)(=O)C2)cnn1-c1ccc(C)cc1 (centres undefined), the cytotoxicity at 10 µM was -5.94%.
In the case of CCc1nc(CN2CCN(C(=O)c3cc(C)nn3C)CC2)cs1, the cytotoxicity at 10 µM is reported as 3.83%.
In the case of CN(C)c1cccc(C2CCCN2S(=O)(=O)c2cn(C)cn2)n1 (centres undefined), the cytotoxicity at 10 µM is reported as -28.7%.
In the case of Cc1cccc(N2CCOC(C(=O)O)C2)c1 (centres undefined), the cytotoxicity at 10 µM is reported as -8.89%.
Work on CCc1ccc(CN2CCCCC2c2n[nH]cc2-c2cc(C)no2)cc1 (centres undefined) yielded a cytotoxicity at 10 µM of 35%.
In the case of CN(C)Cc1nc2c(o1)CN(C(=O)c1ccncc1F)C2, the cytotoxicity at 10 µM is reported as -114%.
Molecule c1coc(-c2nnc(CN3CCOC(Cn4cccn4)C3)o2)c1 (centres undefined) has a cytotoxicity at 10 µM of -11%.
With COc1cc2ccccc2cc1C(=O)N1CCCC(c2nncn2C)C1 (centres undefined) the cytotoxicity at 10 µM was -6.9%.
Molecule Cc1noc(CCNC(=O)c2ccc(Br)c(S(=O)(=O)N(C)C)c2)n1 has a cytotoxicity at 10 µM of 6.45%.
For CCC(C)(C)NC(=O)c1ncn2c1CN(C)S(=O)(=O)c1ccccc1-2, the cytotoxicity at 10 µM was -137%.
For Cc1ncoc1C(=O)N1CC[C@@]2(C[C@H](NS(C)(=O)=O)CCO2)C1, the cytotoxicity at 10 µM was -73%.
In the case of Cc1nsc(N2CCc3sccc3C2)n1, the cytotoxicity at 10 µM is reported as 7.03%.
Work on CCN(CC)C(CNC(=O)c1ccc(S(=O)(=O)NC)cc1)c1ccco1 (centres undefined) yielded a cytotoxicity at 10 µM of -13.5%.
Cc1cc(CN2CC[C@H]3[C@H]2CCN3CC(=O)N(C)C)oc1C showed a cytotoxicity at 10 µM of -5.6%.
Work on Cc1nnc(NC(=O)N2CCCN(C3CCCC3)CC2)s1 yielded a cytotoxicity at 10 µM of -3.16%.
CNC(=O)CN1CCOCC2(CCCN(Cc3ccc(F)cc3)C2)C1 (centres undefined) gave a cytotoxicity at 10 µM of 6.88%.
In the case of CCN1CCN(C(=O)c2[nH]c3ccccc3c2Cl)[C@H]2CS(=O)(=O)C[C@H]21, the cytotoxicity at 10 µM is reported as -5.41%.
Molecule Cc1ccc(-c2noc(CN3CCOC(Cn4cncn4)C3)n2)cc1 (centres undefined) has a cytotoxicity at 10 µM of -4.15%.
For CCOc1ccc(Cl)c(C(=O)N(C)C)n1, the cytotoxicity at 10 µM was -11.3%.
Cc1cc(CN(C)C(=O)c2ccnc(N(C)C)c2)no1 showed a cytotoxicity at 10 µM of 5.46%.
In the case of O=C(CCCn1cncn1)N1CCCC1c1nc(-c2ccccc2)no1 (centres undefined), the cytotoxicity at 10 µM is reported as 0.997%.
In the case of CN(C)c1ccc(C(=O)N2CCC(c3cc4cnccc4[nH]3)CC2)cc1, the cytotoxicity at 10 µM is reported as 1.12%.
Molecule CN1CC[C@H]2CN(C(=O)c3csc(Cc4ccccc4)n3)C[C@H]21 has a cytotoxicity at 10 µM of -2.45%.
COc1cccc(CC(=O)N2CCC(c3ccn4nccc4n3)CC2)c1 showed a cytotoxicity at 10 µM of -3.79%.
For Cc1cnc(N)c(C(=O)C2CCN(C(=O)c3cnc(C)cn3)CC2)c1, the cytotoxicity at 10 µM was -19.7%.
In the case of Cc1ccc(CN2CCC3(CCN(S(=O)(=O)c4ccccc4)C3)C2)o1 (centres undefined), the cytotoxicity at 10 µM is reported as -0.00736%.
CC(c1nc(C(C)(C)C)no1)N1CCN(Cc2ccc(C#N)cc2)CC1 (centres undefined) gave a cytotoxicity at 10 µM of -5.38%.
Molecule Cn1nccc1CNC(=O)Nc1cc(C(F)(F)F)c[nH]c1=O has a cytotoxicity at 10 µM of 1.04%.
In the case of Cc1occc1C(=O)NCC(O)c1ccc(Cl)s1 (centres undefined), the cytotoxicity at 10 µM is reported as -16.4%.
Work on CN(Cc1cc(Br)cn1C)C(=O)c1cc(Cl)ccn1 yielded a cytotoxicity at 10 µM of -11%.
In the case of Cc1ccc(C(=O)N2CCOC(c3nc(-c4ncccn4)no3)C2)cc1 (centres undefined), the cytotoxicity at 10 µM is reported as -19.9%.
Work on N#Cc1ccc(CN2CCCC2Cn2cccn2)c(F)c1 (centres undefined) yielded a cytotoxicity at 10 µM of -9.2%.
Molecule Cc1n[nH]c(C)c1Sc1ccccc1NC(=O)CN1CCCC1 has a cytotoxicity at 10 µM of -8.7%.
CN(C)C(=O)CN1CCOCC2(C1)CN(c1ncccn1)CCO2 (centres undefined) gave a cytotoxicity at 10 µM of 1.71%.
COc1cccc(C(=O)N2CCCCC2c2nccs2)c1OC (centres undefined) showed a cytotoxicity at 10 µM of -14.4%.
Molecule COc1ccc(F)cc1S(=O)(=O)NCCn1cnc(C)cc1=O has a cytotoxicity at 10 µM of -6.49%.
Cc1ccccc1OCCCC(=O)N1CCCC(n2cncn2)C1 (centres undefined) showed a cytotoxicity at 10 µM of -4.36%.
For Cc1nc(N2CCOCC2)nc2c1CN(C(=O)Cc1ccccn1)CC2, the cytotoxicity at 10 µM was -7.61%.
Work on CCOc1ccccc1N1CCN(C(=O)c2cc[nH]n2)CC1 yielded a cytotoxicity at 10 µM of -11%.
With O=C(CNC(=O)Nc1c(F)cc(F)cc1-c1ccccc1)NC1CC1 the cytotoxicity at 10 µM was -13.5%.
